# Results reported in paper PMC9089800 (RSC Advances, 2018).
# Like-named read-outs stand apart in the source and are kept apart here.
# How the values were obtained:
# MDA-MB-231 = assay: MTT growth inhibition / cytotoxicity assay, MDA-MB-231; type: cell-based, human
# MCF7 = assay: MTT growth inhibition / cytotoxicity assay, MCF7; type: cell-based, human
# MCF7 cells [1] = assay: DNA fragmentation assay; type: cell-based, human; conditions: MCF7, 24 h; 30 μM of 9, 20 μM of 10
# caspase 9 = assay: Western blot for apoptotic pathway; type: cell-based, human; conditions: MCF7, 24 h; 30 μM of 9, 20 μM of 10
# Procedure, shortened: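 MCF7 cells exposed 24 h to DMSO vehicle or test compound. Lysed 20 min on ice in Tris pH 7.4/EDTA/NaCl/NaF/orthovanadate/0.5% Triton X-100, then cleared at 16000 × g at 4 °C. Protein quantified by Bradford; samples boiled in Laemmli buffer. SDS-PAGE, PVDF transfer, 3% milk/TBST block. Anti-caspase 9 overnight at 4 °C; HRP secondary; chemiluminescent detection.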
# MCF10A = assay: cells; type: cell-based; conditions: 48 h; for IC50: Homo sapiens, MCF-10A, read-out: IC50 in μM MCF10A
# MCF7 cells [2] = assay: Cell cycle analysis by FACS; type: cell-based, human; conditions: MCF7, 24 h; 30 μM of 9, 20 μM of 10
# Procedure, shortened: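 Cells seeded a day before; treated 24 h with test compound or DMSO vehicle (final DMSO <0.02%). Cells trypsinised, pelleted at 4 °C, fixed overnight at 4 °C in chilled 95% ethanol, and PBS-washed. Stained with propidium iodide plus RNase in PBS/2 mM MgCl2 for 20 min at 37 °C, then acquired by flow cytometry. Three repeats; mean sub-G1 population plotted.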
# MCF7 cells [3] = assay: Immunostaining; type: cell-based, human; conditions: IC50 concentration, 12 hours
# Procedure, shortened: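 Cells grown overnight as a monolayer on coverslips, then exposed to test compound for 12 h. Fixed in 3.7% formaldehyde for 20 min at room temperature in the dark. Permeabilised with 0.5% Tween-20 for 30 min, then blocked with 3% BSA. Stained 1 h with anti-α-tubulin, then 1 h with Alexa Fluor 594 secondary. DNA counterstained with Hoechst; mounted in DABCO/glycerol.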
# [4] = Homo sapiens, MCF7, 48 h, read-out: IC50 in μM MCF7, MTT, 48 h, 0–100 μM
# [5] = read-out: IC50 in μM MCF7, MTT, 48 h, 0–100 μM
SMILES,"IC50 in μM MDA-MB-231 (MDA-MB-231; 48 h, 0–100 μM)",IC50 (MCF7; [4]) [µM],"IC50 in μM MCF7 (MCF7; MTT, 48 h, 0–100 μM)",fragmentation of genomic DNA (ladder on agarose gel) (MCF7 cells [1]),apoptotic pathway (caspase 9 immunoblot) (caspase 9),IC50 (MCF10A) [µM],cytotoxic effect on normal breast epithelial MCF10A cells (in words) (MCF10A; MTT),apoptotic (sub-G1) population (MCF7 cells [2]),"DNA fragmentation by Hoechst staining, tubulin morphology (MCF7 cells [3])",IC50 (MCF7; [5]) [µM],"IC50 (MDA-MB-231; read-out: IC50 in μM MDA-MB-231, 48 h, 0–100 μM) [µM]"
"C=C1[C@@H]2[C@H]3OC(=O)C(=C)[C@@H]3CCC(=C)[C@@H]2C[C@@H]1O [Compound 2, Zaluzanin C]",inactive,> 100,inactive,–,–,–,–,–,–,–,–
"C=C1[C@@H]2[C@H]3OC(=O)[C@@H](CN[C@H](C)c4cccc5ccccc45)[C@@H]3CCC(=C)[C@@H]2C[C@@H]1OC(C)=O [Compound 9, (3R,3aS,6aR,8S,9aR,9bS)-6,9-Dimethylene-3-((((R)-1-(naphthalen-1-yl)ethyl)amino)methyl)-2-oxododecahydroazuleno[4,5-b]furan-8-yl acetate]",–,< 50,–,substantial fragmented DNA ladder,cleavage of caspase 9,42 ± 4.1,potent cytotoxic effect,significantly increased the apoptotic populations,fragmented DNA,30 ± 0.7,–
"C=C1[C@@H]2[C@H]3OC(=O)[C@@H](CN4CCC(O)CC4)[C@@H]3CCC(=C)[C@@H]2C[C@@H]1O [Compound 14, (3R,3aS,6aR,8S,9aR,9bS)-8-Hydroxy-3-((4-hydroxypiperidin-1-yl)methyl)-6,9-di-methylenedecahydroazuleno[4,5-b]furan-2(3H)-one]",–,< 50,–,–,–,> 50,–,induced apoptosis to a lesser extent,–,40 ± 2.16,25 ± 2.3
